In general, Km refers to the substrate concentration at which the rate is half of its maximum.

Molecules are shown by their SMILES. Like-named read-outs stand apart in the source and are kept apart here.

Conditions in all cases: 4 mM MgSO4
Test [1] relates to Dkum (wt). Kind of test: luminometry, peak light intensity, Michaelis-Menten fit. The format is biochemical, Drilaster kumejimensis.
The subject of test [2] is Pmat (wt).
The subject of a further test is MALuci2 (wt). Kind of test: luminometry, peak light intensity, Michaelis-Menten fit. The format is biochemical, Luciola sp. In outline: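 Wild-type luciferase coding sequence from lantern cDNA, expressed from pRSET-B in E. coli JM109(DE3) and Ni-NTA purified. Luciferin Km: 50 μg/mL partially purified enzyme, luciferin 0.6–640 μM. ATP Km: 50 μg/mL purified enzyme, ATP 5–1920 μM. Light emission recorded 10 s at 0.02 s gating on a luminometer. Rate taken as peak intensity; Km from least-squares Michaelis–Menten fit.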

Test [3] concerns Psag (wt). Kind of test: luminometry, peak light intensity, Michaelis-Menten fit. The format is biochemical, Pristolycus sagulatus.
Test [4] has as its system Sfla (wt).
The subject of test [5] is Sfla (wt). Kind of test: luminometry, peak light intensity, Michaelis-Menten fit. The format is biochemical, Stenocladius flavipennis.
The subject of test [6] is Dkum (wt).
The test system of test [7] is Pmat (wt). Kind of test: luminometry, peak light intensity, Michaelis-Menten fit. The format is biochemical, Pyrocoelia matsumurai kumejimensis.
Test [8] has as its system Psag (wt).
Where [9] appears, read: read-out: Km (ATP μM), 50 mM Tris-HCl pH 8.0, 1 mM luciferin.
Setting [10] is: read-out: Km (luciferin μM), 50 mM Tris-HCl pH 8.0, 2 mM ATP.

Regarding `Nc1ncnc2c1ncn2[C@@H]1O[C@H](COP(=O)(O)OP(=O)(O)OP(=O)(O)O)[C@@H](O)[C@H]1O` [ATP], the Michaelis constant (Km) is 127 µM in the test on Dkum (wt) [1] (setting [9]); 98.1 µM in the test with Pmat (wt) [2] (setting [9]); 188 µM with MALuci2 (wt) (setting [9]); 194 µM in the test with Psag (wt) [3] (setting [9]); 9 µM in the test with Sfla (wt) [4] (setting [9]); 21.5 µM in the test with Sfla (wt) [5] (setting [9]). The figures for the Michaelis constant (Km) in the test with Dkum (wt) [6] (setting [9]), with Pmat (wt) [7] (setting [9]) and in the test on Psag (wt) [8] (setting [9]) were 26.8 µM, 104 µM and 282 µM, respectively.
Consider `O=C(O)[C@H]1CSC(c2nc3ccc(O)cc3s2)=N1` [D-luciferin], for which the Km with Dkum (wt) [1] (setting [10]) is 60.1 µM; in the test on Pmat (wt) [2] (setting [10]), 62.2 µM; in the test with MALuci2 (wt) (setting [10]), 4.25 µM; with Psag (wt) [3] (setting [10]) it was 4.9 µM; with Sfla (wt) [4] (setting [10]) it was 6.6 µM; in the test with Sfla (wt) [5] (setting [10]), 16.6 µM. In addition, the Michaelis constant (Km) came out at 19.4 µM with Dkum (wt) [6] (setting [10]), 14.2 µM with Pmat (wt) [7] (setting [10]) and 222 µM in the test on Psag (wt) [8] (setting [10]).

The record behind these values is paper PMC7262549 (Biochemistry and Biophysics Reports, 2020).
